Reference: ChEMBL document CHEMBL5335834, “Development and In Vivo Evaluation of Small-Molecule Ligands for Positron Emission Tomography of Immune Checkpoint Modulation Targeting Programmed Cell Death 1 Ligand 1” (J Med Chem, 2024)
One block for each molecule: values may come before it.

Key:
[1] = molecular target: T1, Programmed cell death protein 1/Programmed cell death 1 ligand 1 (Homo sapiens, UniProt Q9NZQ7); experiment: Inhibition of Ig-tagged PD-1 (unknown origin)/His-tagged PD-L1 (unknown origin) protein-protein interaction preincubated with PD-L1 for 15 mins followed by PD-1 addition measured after 15 mins by HTRF assay; assay type: protein-complex assay
T1 sequence (Q15116 whole entry): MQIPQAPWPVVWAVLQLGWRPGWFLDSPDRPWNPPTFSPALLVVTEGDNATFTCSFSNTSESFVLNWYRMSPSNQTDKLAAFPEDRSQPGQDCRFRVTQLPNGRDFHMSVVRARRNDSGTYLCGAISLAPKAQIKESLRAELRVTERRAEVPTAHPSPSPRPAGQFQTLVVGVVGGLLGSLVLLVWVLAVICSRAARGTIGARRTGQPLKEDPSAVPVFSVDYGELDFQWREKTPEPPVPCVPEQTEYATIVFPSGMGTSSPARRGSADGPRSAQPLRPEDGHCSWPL
T1 sequence (Q9NZQ7 whole entry): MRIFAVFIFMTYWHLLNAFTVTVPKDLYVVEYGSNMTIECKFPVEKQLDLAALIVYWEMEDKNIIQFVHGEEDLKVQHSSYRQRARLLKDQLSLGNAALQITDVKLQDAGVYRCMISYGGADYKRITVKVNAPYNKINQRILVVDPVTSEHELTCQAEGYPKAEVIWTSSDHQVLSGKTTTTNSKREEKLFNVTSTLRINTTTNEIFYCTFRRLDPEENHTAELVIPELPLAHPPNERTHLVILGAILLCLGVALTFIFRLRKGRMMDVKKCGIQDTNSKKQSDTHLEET

[2] = molecular target: Programmed cell death 1 ligand 1 (Homo sapiens) (UniProt Q9NZQ7); experiment: Inhibition of [89Zr]Zr-atezolizumab binding from human PD-L1 transfected in CHO cells assessed as radioligand activity at 200 nM preincubated for 30 mins followed by [89Zr]Zr-atezolizumab addition measured after 60 mins by Wizard2 gamma counter analysis (reference value: 8.4 %); assay type: cell-based; design: scale not given: the % may be the effect or the level left; conditions: time 90.0 min
Chain of Programmed cell death 1 ligand 1 (Homo sapiens) (Q9NZQ7 whole entry): as above

[3] = molecular target: T1, Programmed cell death protein 1/Programmed cell death 1 ligand 1; experiment: Inhibition of His-tagged PD-1 (unknown origin)/hFc-tagged PD-L1 (unknown origin) protein-protein interaction incubated for 15 mins by HTRF assay; assay type: protein-complex assay
How it was run: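 Small molecules were tested as 10-fold dilution series at a constant final 0.2% DMSO. IC50 came from a four-parameter variable-slope fit of normalized data, with three independent repeats.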

[4] = Drug uptake in mouse B16-F10 cells expressing PD-L1 in xenograft model; assay type: ADME, cell-based; conditions: in vivo
[5] = molecular target: Programmed cell death 1 ligand 1 (Homo sapiens) (UniProt Q9NZQ7); experiment: Inhibition of [89Zr]Zr-atezolizumab binding from human PD-L1 transfected in CHO cells assessed as radioligand activity at 5000 nM preincubated for 30 mins followed by [89Zr]Zr-atezolizumab addition measured after 60 mins by Wizard2 gamma counter analysis (reference value: 8.4 %); assay type: cell-based; design: scale not given: the % may be the effect or the level left; conditions: time 90.0 min
[6] = Drug uptake in human A-375 cells expressing PD-L1 xenografted in bilateral tumors bearing BALB/c mouse model at ~2.5 MBq measured for 120 mins by autoradiography; assay type: ADME, cell-based; conditions: in vivo, 2 h
[7] = Drug uptake in human A-375 cells xenografted in bilateral tumors bearing BALB/c mouse model at ~2.5 MBq measured for 120 mins by autoradiography; assay type: ADME, cell-based; conditions: in vivo, 2 h
[8] = Biodistribution in bilateral tumors bearing BALB/c mouse model assessed as ratio of drug uptake in human A-375 cells expressing PD-L1 to drug uptake in human A-375 cells at ~2.5 MBq measured for 120 mins by autoradiography; assay type: ADME, organism-based, Neoplasm; conditions: a-375, 2 h
[9] = Drug uptake in human A-375 cells expressing PD-L1 xenografted in bilateral tumors bearing BALB/c mouse model at ~7.4 MBq measured for 50 mins by micro-PET imaging analysis; assay type: ADME, cell-based; conditions: in vivo
[10] = Drug uptake in human A-375 cells xenografted in bilateral tumors bearing BALB/c mouse model at ~7.4 MBq measured for 50 mins by micro-PET imaging analysis; assay type: ADME, cell-based; conditions: in vivo
[11] = Biodistribution in bilateral tumors bearing BALB/c mouse model assessed as ratio of drug uptake in human A-375 cells expressing PD-L1 to drug uptake in human A-375 cells at ~7.4 MBq measured for 50 mins by micro-PET imaging analysis; assay type: ADME, organism-based, Neoplasm; conditions: a-375, 50 min
CHO [12] = experiment: Biodistribution in CHO cells expressing hPD-L1 xenografted in NSG mouse co-xenografted with CHO-K1 cells at 31.91 +/- 3.05 MBq measured for 30 to 70 mins by Wizard2 gamma counter analysis; assay type: ADME, organism-based, Cricetulus griseus; conditions: chinese hamster, in vivo, time 30-70 min
How it was run: (§1)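 Male NSG mice, 8–10 weeks old, carried subcutaneous CHO-K1 and CHO-hPD-L1 xenografts on opposite flanks (1.5 × 10^6 cells each in PBS/matrigel 1:1). Eleven days after inoculation, radiotracer was injected into the lateral tail vein under isoflurane. Organs were collected at 30, 40 and 70 min, wet-weighed and gamma-counted for 30 s. Counts were background- and decay-corrected to injection, expressed as %ID/g.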

CHO-K1 [13] = experiment: Biodistribution in CHO-K1 cells xenografted in NSG mouse co-xenografted with CHO cells expressing hPD-L1 at 31.91 +/- 3.05 MBq measured for 30 to 70 mins by Wizard2 gamma counter analysis; assay type: ADME, organism-based, Cricetulus griseus; conditions: chinese hamster, in vivo, time 30-70 min; how it was run: as §1
[14] = Stability in mouse plasma assessed as compound remaining measured for 60 mins by HPLC analysis; assay type: ADME, cell-free; conditions: read-out: Stability
How it was run: (§2)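 Formulated radiotracer (25 μL) was incubated in 1250 μL pooled mouse or human plasma at 37 °C. At 0, 15, 30 and 60 min, aliquots were quenched with equal-volume MeCN and centrifuged (4 min, 4 °C, 21,380g). Intact tracer (%) was measured by reversed-phase radio-HPLC.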

[15] = Stability in human plasma assessed as compound remaining measured for 60 mins by HPLC analysis; assay type: ADME, cell-free; conditions: read-out: Stability; how it was run: as §2
[16] = Biodistribution in kidney of NSG mouse xenografted with CHO-K1 cells/CHO cells expressing hPD-L1 at 31.91 +/- 3.05 MBq measured for 30 to 70 mins by Wizard2 gamma counter analysis; assay type: ADME, organism-based; conditions: in vivo, time 30-70 min; how it was run: as §1
[17] = Biodistribution in lung of NSG mouse xenografted with CHO-K1 cells/CHO cells expressing hPD-L1 at 31.91 +/- 3.05 MBq measured for 30 to 70 mins by Wizard2 gamma counter analysis; assay type: ADME, organism-based; conditions: in vivo, time 30-70 min; how it was run: as §1
[18] = Biodistribution in liver of NSG mouse xenografted with CHO-K1 cells/CHO cells expressing hPD-L1 at 31.91 +/- 3.05 MBq measured for 30 to 70 mins by Wizard2 gamma counter analysis; assay type: ADME, organism-based; conditions: in vivo, time 30-70 min; how it was run: as §1
[19] = Drug metabolism in brain of NSG mouse xenografted with CHO-K1 cells/CHO cells expressing hPD-L1 assessed as accumulation of radiometabolite formation at 31.91 +/- 3.05 MBq measured for 60 mins by micro-PET analysis; assay type: ADME, tissue-based; conditions: in vivo, 1 h
[20] = Drug metabolism in white adipose tissue of NSG mouse xenografted with CHO-K1 cells/CHO cells expressing hPD-L1 assessed as accumulation of radiometabolite formation at 31.91 +/- 3.05 MBq measured for 60 mins by micro-PET analysis; assay type: ADME, tissue-based; conditions: in vivo, 1 h
[21] = Biodistribution in brain of NSG mouse xenografted with CHO-K1 cells/CHO cells expressing hPD-L1 at 31.91 +/- 3.05 MBq measured for 60 mins by micro-PET analysis; assay type: ADME, organism-based; conditions: in vivo, 1 h
How it was run: (§3)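 Dynamic whole-body μPET/CT ran up to 60 min and was reconstructed by OSEM3D/MAP. Volumes of interest came from fused PET/CT, with uptake normalized to injected dose and volume as %ID/cc.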

[22] = Biodistribution in white adipose tissue of NSG mouse xenografted with CHO-K1 cells/CHO cells expressing hPD-L1 at 31.91 +/- 3.05 MBq measured for 60 mins by micro-PET analysis; assay type: ADME, organism-based; conditions: in vivo, 1 h; how it was run: as §3
CHO [23] = experiment: Biodistribution in CHO cells expressing hPD-L1 xenografted in NSG mouse co-xenografted with CHO-K1 cells at 31.91 +/- 3.05 MBq measured for 60 mins by micro-PET analysis; assay type: ADME, organism-based, Cricetulus griseus; conditions: chinese hamster, in vivo, 1 h; how it was run: as §3
[24] = Biodistribution in kidney of NSG mouse xenografted with CHO-K1 cells/CHO cells expressing hPD-L1 at 31.91 +/- 3.05 MBq measured for 60 mins by micro-PET analysis; assay type: ADME, organism-based; conditions: in vivo, 1 h; how it was run: as §3
CHO-K1 [25] = experiment: Biodistribution in CHO-K1 cells xenografted in NSG mouse co-xenografted with CHO cells expressing hPD-L1 at 31.91 +/- 3.05 MBq measured for 60 mins by micro-PET analysis; assay type: ADME, organism-based, Cricetulus griseus; conditions: chinese hamster, in vivo, 1 h; how it was run: as §3
[26] = Biodistribution in gall bladder of NSG mouse xenografted with CHO-K1 cells/CHO cells expressing hPD-L1 at 31.91 +/- 3.05 MBq measured for 60 mins by micro-PET analysis; assay type: ADME, organism-based; conditions: in vivo, 1 h; how it was run: as §3
[27] = Biodistribution in intestine of NSG mouse xenografted with CHO-K1 cells/CHO cells expressing hPD-L1 at 31.91 +/- 3.05 MBq measured for 60 mins by micro-PET analysis; assay type: ADME, organism-based; conditions: in vivo, 1 h; how it was run: as §3
[28] = Biodistribution in liver of NSG mouse xenografted with CHO-K1 cells/CHO cells expressing hPD-L1 at 31.91 +/- 3.05 MBq measured for 60 mins by micro-PET analysis; assay type: ADME, organism-based; conditions: in vivo, 1 h; how it was run: as §3

SMILES: CCOc1cccc(-c2cccc(COc3cc(OC)c(CNCCNC(C)=O)c(OC)c3)c2C)c1
IC50 [1]: 110 nM

SMILES: CCOC(=O)/C(C#N)=C/c1cccc(C#N)c1
Activity [2]: 0%

SMILES: N#Cc1cc(COc2cc(OCc3cccc(-c4ccc5c(c4)OCCO5)c3Br)c(Cl)cc2CN2CCCC[C@H]2C(=O)O)ccn1
IC50 [3]: 0.001 nM

SMILES: Cc1c(COc2cc(OCc3cccc(OS(=O)(=O)[18F])c3)c(CNC(CO)(CO)CO)cc2Cl)cccc1-c1ccc2c(c1)OCCO2
Drug uptake [4]: 3.33 %ID/ml

SMILES: N#Cc1cncc(COc2cc(OCc3cccc(-c4ccccc4)c3Br)c(Cl)cc2CN2CCCC[C@H]2C(=O)O)c1
IC50 [3]: 0.01 nM

SMILES: Cc1cc(CN2CCCCC2C(=O)O)ccc1OCc1cccc(-c2ccccc2)c1C (configuration not stated)
IC50 [1]: 6 nM

SMILES: Cc1c(COc2cc(OCc3ccnc(C#N)c3)c(CN(C)[C@H](CO)C(=O)O)cc2Cl)cccc1-c1ccc2c(c1)OCCO2
Activity [5]: 4.2%

SMILES: Cc1c(COc2cc(OCc3ccnc(C#N)c3)c(CN(C)CCO)cc2Cl)cccc1-c1ccc2c(c1)OCCO2
Activity [5]: 4.7%

SMILES: COc1cc(OCc2cccc(-c3ccc4c(c3)OCCO4)c2C)cc(OC)c1CNCCNC(C)=O
IC50 [1]: 6 nM

Drug uptake [6]: 3.98 % ID/g
Drug uptake [7]: 1.38 % ID/g
Ratio [8]: 2.9
SMILES: Cc1c(COc2cc(OCc3cccc(C#N)c3)c(CNCCNC(=O)CO/N=C/[C@H]([18F])[C@@H](O)[C@H](O)[C@H](O)CO)cc2Cl)cccc1-c1ccc2c(c1)OCCO2

Drug uptake [9]: 3.53 %ID/ml
Drug uptake [10]: 1.19 %ID/ml
Ratio [11]: 3
SMILES: Cc1c(COc2cc(OCc3cccc(C#N)c3)c(CN3CCN(CCOCCOCCOCC[18F])CC3)cc2Cl)cccc1-c1ccc2c(c1)OCCO2

Drug uptake (CHO [12]): < 1.5 % ID/g
Drug uptake (CHO-K1 [13]): < 1.5 % ID/g
remaining at 1 h [14]: > 99%
remaining at 1 h [15]: > 99%
Drug uptake [16]: Active
Drug uptake [17]: Active
Drug uptake [18]: Active
Drug metabolism [19]: Metabolite_Notdetected
Drug metabolism [20]: Metabolite_Notdetected
Drug uptake [21]: < 1.2 %ID/cc
Drug uptake [22]: < 1.2 %ID/cc
Drug uptake (CHO [23]): < 1.2 %ID/cc
Drug uptake [24]: Active
Drug uptake (CHO-K1 [25]): < 1.2 %ID/cc
Drug uptake [26]: Active
Drug uptake [27]: Active
Drug uptake [28]: Active
SMILES: Cc1c(COc2cc(OCc3ccnc(C#N)c3)c(CN([11CH3])CCO)cc2Cl)cccc1-c1ccc2c(c1)OCCO2
